Entries after “also recorded” stand apart in the source; their conditions may differ.
Assays:
[1] = tested on: p-cofilin in tumor biopsies; test: p-cofilin in pre- and post-treatment tumor biopsies, Protein Simple WES assay; format: in vivo, human; conditions: 8 pre- and post-treatment biopsies
Method in brief: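 Tumor biopsies were taken pre-dose and 24 h post-dose (cycle 1 day 15 or cycle 2 day 1) at 180 mg given thrice weekly. Phospho- and total cofilin were measured by capillary immunoassay (WES), normalized to GAPDH, and quantified as the area under the chemiluminescence peak. Phospho-cofilin was expressed as percent of pre-dose level.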

[2] = tested on: patients with solid tumors; test: First-in-human phase I dose escalation: safety and tolerability; format: in vivo
Method in brief: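 The design was a rolling-six dose escalation across 5–300 mg in 8 cohorts, starting with a single run-in dose 7 days before cycle 1. Dosing was oral, Mon-Wed-Fri, in 28-day cycles. An added cohort escalated within each patient: one week at 120 mg, then 180 mg, then 240 mg during cycle 1. Toxicity was assessed weekly. Patients with hypertension on medication or abnormal fasting glucose were excluded.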

[3] = format: in vivo; conditions: human, plasma, oral
AKT2 = conditions: cited from earlier work
[4] = tested on: p-GSK3β in platelet-rich plasma; test: p-GSK3β; format: in vivo, human
Method in brief: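 Blood was sampled at baseline and at 2, 6, 24 and 48 h after the run-in dose and after the cycle 2, day 1 dose. Platelet-rich plasma was prepared, and GSK3β Ser9 phosphorylation was measured by MSD electrochemiluminescent immunoassay. Results were expressed as percent of baseline, normalized to total GSK3β, and compared with predose by Dunnett's test.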

p-MLC2 in tumor biopsies = test: p-MLC2 in paired tumor biopsies by immunohistochemistry; format: in vivo, human; conditions: 180 mg dose level, 5 paired biopsies
Method in brief: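 Fresh tumor biopsies were taken before and after treatment at 180 mg. Four-μm sections were heated at 60 °C for 20 min and retrieved in Tris pH 9 at 110 °C for 6 min. Staining used primary antibody 40 min at RT, biotinylated secondary 1:200, ABC-HRP amplification, VIP substrate and hematoxylin counterstain. Positive-cell detection used intensity scores 0–3, with a random-trees classifier separating tumor from stroma.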

AKT3 = conditions: cited from earlier work
AKT1 = conditions: cited from earlier work
advanced solid tumors = test: Clinical efficacy; format: in vivo, human; conditions: all dose levels
Method in brief: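 Patients with metastatic solid tumors who had already received standard-of-care treatment took oral test compound three days a week (Mon-Wed-Fri) in 28-day cycles. Cohorts received flat doses from 5 to 300 mg, and one further cohort used intra-patient escalation from 120 to 180 to 240 mg.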

ROCK 2 = conditions: cited from earlier work
ROCK I = conditions: cited from earlier work
[5] = Cohort 9 120-180-240 mg (n=7), grade 1

## NC[C@@](O)(c1ccc(Cl)cc1)c1ccc(-c2cn[nH]c2)cc1 [AT13148]
[1]; 180 mg dose level
  post-treatment biopsies showing a reduction of p-cofilin: 5/8
[1]; 180 mg thrice a week
  post-treatment biopsies with ≥50% (>50%) reduction of p-cofilin: 3/8
[2]; 180 mg
  dose-limiting toxicity: skin rash; also recorded: maculopapular rash
[2]; 240 mg
  dose-limiting toxicities: pneumonitis and elevated liver enzymes; also recorded: elevated transaminases and pneumonitis
[2]; 300 mg
  dose-limiting toxicity: hypotension
[2]; 5 - 300 mg
  most common (treatment related) side effects: fatigue, nausea, headaches and hypotension; also recorded: hypotension, nausea, headache and fatigue
[2]; Cohort 1 5 mg (n=4), grade 1
  Anorexia, No. subjects: 1
  Nausea, No. subjects: 1
[2]; Cohort 1 5 mg (n=4), grade 2
  Fatigue, No. subjects: 1
[2]; Cohort 2 10 mg (n=5), grade 1
  Hypotension, No. subjects: 1
[2]; Cohort 8 300 mg (n=5), grade 1
  Flushing, No. subjects: 1
  Headache, No. subjects: 3
  Nausea, No. subjects: 2
  Vomiting, No. subjects: 1
[2]; [5]
  Anorexia, No. subjects: 2
  Diarrhea, No. subjects: 2
  Fatigue, No. subjects: 2
  Hypotension, No. subjects: 2
  Nausea, No. subjects: 4
  Vomiting, No. subjects: 1
[2]; Cohort 9 120-180-240 mg (n=7), grade 2
  Fatigue, No. subjects: 2
[2]; Cohort 9 intra-patient dose escalation 120-180-240 mg
  DLTs reported: two DLTs (grade 3 pneumonitis at 240 mg and grade 3 rash at 180 mg)
[2]; all cohorts (n = 51)
  Anorexia, Total No. subjects: 7 (13.7%)
  Diarrhea, Total No. subjects: 7 (13.7%)
  Fatigue, Total No. subjects: 9 (17.6%)
  Flushing, Total No. subjects: 6 (11.8%)
  Headache, Total No. subjects: 12 (23.5%)
  Hypotension, Total No. subjects: 20 (39.2%)
  Nausea, Total No. subjects: 15 (29.4%)
  Vomiting, Total No. subjects: 7 (13.7%)
[2]; dose doubling from 5 - 160 mg
  dose-limiting toxicities: no dose-limiting toxicities reported
[2]; in vivo
  time of occurrence of hypotension after dosing: ≤ 8 h
[2]; orally on days 1, 3 and 5 of each week, 28-day cycles
  maximally tolerated dose: 180 mg
[3]
  half-life: 14.4 to 32.2 h
[3]; 180 mg
  AUC: 13.4 µM·h
  Cmax: 383 nM
AKT2
  IC50: 402 nM
[4]; 300 mg, 2 - 6 hrs (legend: 2 - 24 hrs) after treatment, Dunnett's test
  change of p-GSK3β levels in platelet-rich plasma vs predose: statistically significant reduction; also recorded: reduced; also recorded: transient reduction
[4]; doses lower than 300 mg
  change of p-GSK3β levels in platelet-rich plasma vs predose: not significant
p-MLC2 in tumor biopsies
  paired biopsies with reduction of p-MLC2 (H scores) post-treatment: 1/5
AKT3
  IC50: 50 nM
AKT1
  IC50: 38 nM
Advanced solid tumors
  tumor response: No complete or partial responses; also recorded: no clinical responses
ROCK 2
  IC50: 4 nM
ROCK I
  IC50: 6 nM

From paper PMC7611345 (Clinical cancer research : an official journal of the …, 2020)
